Results reported in ChEMBL document CHEMBL4602724, “Validating the 1,2-Difluoro Motif As a Hybrid Bioisostere of CF3 and Et Using Matrix Metalloproteinases As Structural Probes” (J Med Chem, 2020).

Legend:
[1] = target: Matrix metalloproteinase-9 (Homo sapiens, UniProt P14780); test: Inhibition of human active MMP9 using (7-methoxycoumarin-4-yl)acetyl-Pro-Leu-Gly-Leu-(3-(2,4-dinitrophenyl)-L-2,3-diamino-propionyl)Ala-Arg-NH2 as substrate preincubated for 30 mins followed by substrate addition and measured for 10 mins by fluorescence assay
Matrix metalloproteinase-9, sequence (P14780 whole entry): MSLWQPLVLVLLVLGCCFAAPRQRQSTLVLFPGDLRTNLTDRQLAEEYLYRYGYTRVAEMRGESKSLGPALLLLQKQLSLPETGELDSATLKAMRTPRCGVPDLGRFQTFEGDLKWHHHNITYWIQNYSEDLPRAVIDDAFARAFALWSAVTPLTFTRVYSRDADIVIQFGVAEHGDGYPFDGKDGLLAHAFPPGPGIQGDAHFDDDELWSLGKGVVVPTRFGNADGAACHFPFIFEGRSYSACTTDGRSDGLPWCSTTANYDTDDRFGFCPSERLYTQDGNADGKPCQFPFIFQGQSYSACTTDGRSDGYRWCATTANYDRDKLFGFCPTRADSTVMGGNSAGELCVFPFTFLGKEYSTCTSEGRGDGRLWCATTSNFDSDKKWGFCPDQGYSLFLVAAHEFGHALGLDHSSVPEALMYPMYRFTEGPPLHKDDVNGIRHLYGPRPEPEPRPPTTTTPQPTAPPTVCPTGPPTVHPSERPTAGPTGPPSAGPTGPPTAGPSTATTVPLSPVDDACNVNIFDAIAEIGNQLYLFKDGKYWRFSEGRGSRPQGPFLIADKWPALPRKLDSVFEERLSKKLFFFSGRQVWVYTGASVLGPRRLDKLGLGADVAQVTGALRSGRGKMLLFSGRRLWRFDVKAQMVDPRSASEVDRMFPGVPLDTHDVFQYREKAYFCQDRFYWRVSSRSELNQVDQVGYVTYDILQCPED
How it was run: (§1)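 Human active enzyme at 2 nM was preincubated with compound (10 pM–1 mM) for 30 min at 37 °C in 50 mM Tris·HCl pH 7.5 with 0.2 M NaCl, 5 mM CaCl2, […] ZnSO4 and 0.05% Brij 35. Substrate was then added and fluorescence (ex 330/em 390 nm) followed at 37 °C. Initial 10-min linear rates were plotted against inhibitor concentration. IC50 is the mean of three experiments.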

Collagenase 3 = Collagenase 3 (Homo sapiens, UniProt P45452); test: Inhibition of human active MMP13 using (7-methoxycoumarin-4-yl)acetyl-Pro-Leu-Gly-Leu-(3-(2,4-dinitrophenyl)-L-2,3-diamino-propionyl)Ala-Arg-NH2 as substrate preincubated for 30 mins followed by substrate addition and measured for 10 mins by fluorescence assay; how it was run: as §1
Neutrophil collagenase = Neutrophil collagenase (Homo sapiens, UniProt P22894); test: Inhibition of human active MMP8 using (7-methoxycoumarin-4-yl)acetyl-Pro-Leu-Gly-Leu-(3-(2,4-dinitrophenyl)-L-2,3-diamino-propionyl)Ala-Arg-NH2 as substrate preincubated for 30 mins followed by substrate addition and measured for 10 mins by fluorescence assay; how it was run: as §1
Neutrophil collagenase, sequence (P22894 whole entry): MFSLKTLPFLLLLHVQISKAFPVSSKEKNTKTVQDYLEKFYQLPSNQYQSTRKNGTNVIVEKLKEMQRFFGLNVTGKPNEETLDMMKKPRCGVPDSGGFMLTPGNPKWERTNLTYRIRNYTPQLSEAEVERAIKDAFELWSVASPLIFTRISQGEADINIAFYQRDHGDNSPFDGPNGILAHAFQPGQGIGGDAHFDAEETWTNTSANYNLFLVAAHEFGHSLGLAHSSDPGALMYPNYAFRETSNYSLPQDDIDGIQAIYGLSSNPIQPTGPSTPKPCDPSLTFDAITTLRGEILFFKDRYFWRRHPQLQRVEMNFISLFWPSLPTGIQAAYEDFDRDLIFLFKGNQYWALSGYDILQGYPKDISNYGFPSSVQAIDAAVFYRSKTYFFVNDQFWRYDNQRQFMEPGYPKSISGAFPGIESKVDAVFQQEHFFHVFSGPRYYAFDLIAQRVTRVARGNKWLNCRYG

[2] = target: 72 kDa type IV collagenase (Homo sapiens, UniProt P08253); test: Inhibition of human active MMP2 using (7-methoxycoumarin-4-yl)acetyl-Pro-Leu-Gly-Leu-(3-(2,4-dinitrophenyl)-L-2,3-diamino-propionyl)Ala-Arg-NH2 as substrate preincubated for 30 mins followed by substrate addition and measured for 10 mins by fluorescence assay; how it was run: as §1
72 kDa type IV collagenase, sequence (P08253 whole entry): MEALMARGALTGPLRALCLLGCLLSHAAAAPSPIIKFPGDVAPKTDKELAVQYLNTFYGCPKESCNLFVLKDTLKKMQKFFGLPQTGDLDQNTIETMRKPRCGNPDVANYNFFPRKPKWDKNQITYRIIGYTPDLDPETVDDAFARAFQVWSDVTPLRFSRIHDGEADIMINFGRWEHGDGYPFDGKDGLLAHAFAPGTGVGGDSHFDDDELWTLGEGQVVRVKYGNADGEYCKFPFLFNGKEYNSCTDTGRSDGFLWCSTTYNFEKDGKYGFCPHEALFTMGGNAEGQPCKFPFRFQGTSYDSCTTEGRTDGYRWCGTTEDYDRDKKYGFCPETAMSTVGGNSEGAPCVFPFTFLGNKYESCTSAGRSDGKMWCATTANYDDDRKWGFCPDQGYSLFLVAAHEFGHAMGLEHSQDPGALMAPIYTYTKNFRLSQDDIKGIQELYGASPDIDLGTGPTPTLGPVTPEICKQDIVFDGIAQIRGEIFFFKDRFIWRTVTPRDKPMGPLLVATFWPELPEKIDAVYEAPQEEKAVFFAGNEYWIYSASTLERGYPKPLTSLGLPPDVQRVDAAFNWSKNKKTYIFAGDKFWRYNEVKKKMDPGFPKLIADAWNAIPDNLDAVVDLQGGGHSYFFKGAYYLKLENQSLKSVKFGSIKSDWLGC

Compound | IC50 ([1]; read-out: IC50) [nM] | IC50 (Collagenase 3; read-out: IC50) [nM] | IC50 (Neutrophil collagenase; read-out: IC50) [nM] | IC50 ([2]; read-out: IC50) [nM] | IC50 [1] | IC50 (Collagenase 3) | IC50 (Neutrophil collagenase) | IC50 [2]
COc1ccc(CC2(CCCCCCCC(F)(F)F)C(=O)NC(=O)NC2=O)cc1 | 62 | 177 | 187 | 209 | – | – | – | –
CCCCCCCCC1(Cc2ccc(OC)cc2)C(=O)NC(=O)NC1=O | 3 | 94 | 73 | 42 | – | – | – | –
CC(C)CCCCCCCC1(Cc2ccccc2)C(=O)NC(=O)NC1=O | – | – | – | – | Nd(Insoluble) | Nd(Insoluble) | Nd(Insoluble) | Nd(Insoluble)
CCCCCCCCCC1(Cc2ccc(OC)cc2)C(=O)NC(=O)NC1=O | 93 | 83 | 84 | 94 | – | – | – | –
O=C1NC(=O)C(CCCCCCC(F)CF)(Cc2ccccc2)C(=O)N1 (stereo not drawn) | 123 | 127 | 125 | 253 | – | – | – | –
O=C1NC(=O)C(CCCCCCCC(F)CF)(Cc2ccccc2)C(=O)N1 (stereo not drawn) | 60 | 163 | 180 | 320 | – | – | – | –
COc1ccc(CC2(CCCCCCCC(C)C)C(=O)NC(=O)NC2=O)cc1 | 60 | 225 | 281 | 207 | – | – | – | –
CCCCCCCCC1(Cc2ccccc2)C(=O)NC(=O)NC1=O | 22 | 214 | 157 | 288 | – | – | – | –
O=C1NC(=O)C(CCCCCCCC(F)(F)F)(Cc2ccccc2)C(=O)N1 | 52 | 753 | 229 | 567 | – | – | – | –
CCCCCCCCCC1(Cc2ccccc2)C(=O)NC(=O)NC1=O | 5 | 180 | 96 | 210 | – | – | – | –
COc1ccc(CC2(CCCCCCCC(F)CF)C(=O)NC(=O)NC2=O)cc1 (racemic) | 26 | 64 | 110 | 139 | – | – | – | –
COc1ccc(CC2(CCCCCCC(F)CF)C(=O)NC(=O)NC2=O)cc1 (stereo not drawn) | 47 | 17 | 165 | 411 | – | – | – | –
